# Compound activity: PubChem BioAssay, several laboratories
# RanGTP-Imp inh: disruptors of Ran-importin-beta complex formation – biochemical, FRET, CFP-Ran, YFP-importin-beta, homogeneous, primary screen; cell-free CFP-Ran/YFP-importin-beta FRET ratio; inhibition, % (test concentration not listed); 1.1% of 300,000 active;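 active means more than half of the replicate wells show a fall in the fluorescence ratio signal beyond about 16%, limit read from the data, passing the limit was not always enough; inconclusive means exactly half of the replicate wells pass the set limit; inactive means fewer than half of replicates pass the limit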;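 further: 0% = DMSO wells and 100% = Ran loaded with GDP instead of GTP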
# Runt-CBFb FRET: inhibitors of human RUNX1 Runt domain binding to CBFb | 0.46% of 220,000 active | inhibition, % at 20 µM | Cerulean-Runt/Venus-CBFb FRET ratio 530/480, 1 h | AID 1496;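 active means inhibition over about 50% at 20 µM in the single-dose screen, limit read from the data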;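 further: 0% = DMSO wells and 100% = excess unlabeled CBFb competitor control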
#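 Assay system: Cerulean-Runt domain / Medium: Tris 50 mM pH 7.5, KCl, K2SO4, 0.01% BSA / Timing: protein complex preformed 1 h, compound exposure 1 h, room temperature, dark / Measured by: FRET, excitation 422 nm, emission at 530 and 480 nm / Evaluation: loss of energy transfer signal / Control set: 5 µM unlabeled CBFb as full-inhibition high control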
# Runt-SMMHC FRET: inhibitors of human RUNX1 Runt domain binding to CBFb-SMMHC. inhibition, % at 20 µM. 0.74% of 220,000 active. Cerulean-Runt/Venus-CBFb-SMMHC FRET ratio 530/480, 1 h. Q01196+Q13951. AID 1434;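 active means mean inhibition across duplicate retests at 20 µM reaching about 50%, limit read from the data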;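 further: 0% = DMSO wells and 100% = wells with excess untagged CBFb-SMMHC; inhibitors lower the FRET ratio by blocking Runt binding to CBFb-SMMHC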
# Hck-Nef inh: blocks Nef-activated human Hck kinase | P08631 | Recombinant Hck-YEEI plus Nef, Z-Lyte FRET kinase assay | inhibition, % at 20 µM | 0.68% of 220,000 active;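 active means Hck-Nef kinase inhibition above about 50%, limit read from the data; inactive means inhibition below that limit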;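 further: 0% = DMSO with Hck plus Nef and 100% = Hck alone without Nef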
# RUNX1 CBFb TR: Runt-CBFb binding inhibition; shares compounds with Runt-CBFb FRET; TR-FRET RUNX1 Runt domain-CBFb binding; inhibition, % at 20 µM; 20% of 480 active; in the data active means inhibition above about 40%
# * marks the source's active call; other numbers are inactive results; ? = inconclusive; . = not tested or not shown. Compounds with a hit are over-represented: about 1.9% of the library has one in this group of screens.
SMILES,RanGTP-Imp inh,Runt-CBFb FRET,Runt-SMMHC FRET,Hck-Nef inh,RUNX1 CBFb TR
CCn1c(O)c(/C=N/NC(=O)c2ccncc2)c(=O)n(CC)c1=S,2,59*,63*,9,-26
CN(C)c1cccc(C(=O)OCc2cc(=O)oc3cc(O)ccc23)c1,?,85*,81*,24,52*
COc1ccc(OCC(O)CNC(=O)Nc2ccc(C(C)(C)C)cc2)cc1 (stereo unspecified),1,-3,0,3,.
Cc1cc(C)cc(C(=O)Nc2ccc(N3CCN(C(=O)c4ccco4)CC3)cc2)c1,3,.,.,.,.
Cc1cc(C)nc(Sc2ncnc(N)c2[N+](=O)[O-])n1,-1,58*,14,8,23
Cc1ccc2nc3c(cc2c1)c(NC(=O)c1ccccn1)nn3CC(C)C,116*,53*,90*,21,33
CC(C)OCCCNC(=S)Nc1ccc(S(N)(=O)=O)cc1,2,59*,35,4,-29
N#CC1(C#N)COC23CCCCC2C1(C#N)C(=N)O3 (stereo unspecified),31*,63*,80*,2,38
O=S(=O)(Nc1ccc(-c2nc3cccnc3s2)cc1)c1ccc(Cl)s1,?,68*,.,9,30
CNS(=O)(=O)c1ccc2nc(NC(=O)c3ccc(N4C(=O)CCC4=O)cc3)sc2c1,1,55*,60,21,12
O=C(NC1CCCCC1)c1cc(-c2ccccc2O)on1,2,.,.,.,.
CC1(C)Cc2c(c(N3CCOCC3)nc3snc(NC(=O)c4ccccc4)c23)CO1,3,0,0,3,.
Cc1cc(O)ccc1N/C=C(\C#N)c1nc2ccccc2o1,-3,53*,60,2,3
CCC12OC(=N)C(C#N)(C1C)C(C#N)(C#N)C(c1ccccc1)O2 (stereo unspecified),21*,58*,88*,2,41*
COc1ccc(-c2noc(-c3ccccc3C(=O)NCC3CCCO3)n2)cc1 (stereo unspecified),10,0,3,4,.
CN1C(=S)SC(N(O)C(=O)Nc2ccccc2)C1(C)C (stereo unspecified),-1,-2,-2,-7,.
COc1ccc2c(CC(=O)N[C@@H](Cc3ccccc3)C(=O)O)cc(=O)oc2c1C,3,.,.,.,.
Cc1cccc(NC(=O)c2ccc(N3C(=O)C4CCCCC4C3=O)cc2)c1C (stereo unspecified),-3,.,.,.,.
S=C1CSc2ccccc2N1,2,53*,12,25,14
Cc1cccc(C(=O)OC2CCOC2=O)c1C (stereo unspecified),1,.,.,.,.
O=C(Nc1ccc(Cl)c(-c2nc3ccccc3[nH]2)c1)c1ccc2c(c1)OCO2,0,65*,-5,-32,-121
CN(CCC#N)C(=O)COC(=O)c1c2c(nc3ccccc13)/C(=C/c1ccco1)CC2,-81,74*,.,6,63*
Cc1ncoc1C(=O)Nc1ncc([N+](=O)[O-])s1,1,64*,27,-55,20
Cc1cccn2c(=O)c3cc(C(=O)NC4CCCCC4)n(C)c3nc12,0,.,.,.,.
CCCCc1c(C)c(C#N)c2nc3ccccc3n2c1Nc1c(C)n(C)n(-c2ccccc2)c1=O,21*,53*,65*,8,-4
SMILES,RanGTP-Imp inh,Runt-CBFb FRET,Runt-SMMHC FRET,Hck-Nef inh,RUNX1 CBFb TR
Cc1ccc(C2C(C#N)=C(N)SC(N)=C2C#N)cc1,.,11,22,0,.
CCOC(=O)C1(Cc2cccc(OC)c2)CCN(Cc2ccccc2)CC1,?,0,-4,-8,.
CCCCn1c(N)c(N(CCC(C)C)C(=O)C2CCN(C(=O)c3ccccc3C)CC2)c(=O)[nH]c1=O,2,.,.,.,.
O=C1C(O)CC2c3ccccc3CC3(CCCC3)N12 (stereo unspecified),-2,58*,2,3,28
Cc1c(C(=O)Nc2ccccc2F)sc2ncn(CC(=O)N3CCOCC3)c(=O)c12,1,.,.,.,.
CCN(CC)S(=O)(=O)c1ccc(N2CCN(CCOc3ccc(OC)cc3)CC2)nc1,2,.,.,.,.
COc1ccc(CCNC(=O)c2cc3c(=O)n4cccc(C)c4nc3n(CC3CCCO3)c2=N)cc1 (stereo unspecified),-9,.,.,.,.
Cc1ccc(NC(=S)C2=C(O)c3sccc3N(C)S2(=O)=O)cc1,81*,65*,73*,-19,16
